In ChEMBL document CHEMBL1142136, “Contribution of target gene mutations and efflux to decreased susceptibility of Salmonella enterica serovar typhimurium to fluoroquinolones and other antimicrobials” (2007):
Converted amounts (≈) assume the structure as drawn.

What was measured:
Assay type in all cases: functional, Salmonella enterica subsp. enterica serovar Typhimurium
[1] = system: Salmonella typhimurium; test: Antimicrobial activity against Salmonella enterica serovar Typhimurium S21 gyrA+
Summary of the method: (§1)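 MICs measured by broth microdilution on the Sensititre automated system and interpreted by CLSI broth microdilution standards. Ciprofloxacin was also tested by agar dilution, widening the range to 0.0075–128 μg/ml. Quality control strains were E. coli ATCC 25922 and 35218, E. faecalis ATCC 29212, S. aureus ATCC 29213 and P. aeruginosa ATCC 27853.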

[2] = system: Salmonella typhimurium; test: Antimicrobial activity against Salmonella enterica serovar Typhimurium S21-3 with GyrA S83F, ParC S80I mutation; summary of the method: as §1
[3] = system: Salmonella typhimurium; test: Antimicrobial activity against Salmonella enterica serovar Typhimurium CHS14 gyrA+ with GyrA D87G mutation; summary of the method: as §1
[4] = system: Salmonella typhimurium; test: Antimicrobial activity against Salmonella enterica serovar Typhimurium CHS18 with GyrA S38F mutation; summary of the method: as §1
[5] = system: Salmonella typhimurium; test: Antimicrobial activity against Salmonella enterica serovar Typhimurium S21-1 GyrA S83F mutant; summary of the method: as §1
[6] = system: Salmonella typhimurium; test: Antimicrobial activity against Salmonella enterica serovar Typhimurium S21 tolC::Kan
Summary of the method: (§2)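 MICs by automated broth microdilution panels, interpreted to CLSI broth microdilution standards. Ciprofloxacin additionally tested by agar dilution across 0.0075 to 128 μg/ml. Quality control strains: E. coli ATCC 25922 and 35218, Enterococcus faecalis ATCC 29212, S. aureus ATCC 29213, P. aeruginosa ATCC 27853. Test strains are kanamycin-marked deletion mutants of ground-beef isolate S21.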

[7] = system: Salmonella typhimurium; test: Antimicrobial activity against Salmonella enterica serovar Typhimurium S21-2 gyrA+ with ParC S80I mutation; summary of the method: as §1
[8] = system: Salmonella typhimurium; test: Antimicrobial activity against Salmonella enterica serovar Typhimurium S21-3 tolC::Kan with GyrA S83F, ParC S80I mutation; summary of the method: as §1
[9] = system: Salmonella typhimurium; test: Antimicrobial activity against Salmonella enterica serovar Typhimurium S21-1 tolC::Kan with GyrA S83F mutation; summary of the method: as §1
[10] = system: Salmonella typhimurium; test: Antimicrobial activity against Salmonella enterica serovar Typhimurium S21-4 with GyrA S83F, ParC S80I mutation; summary of the method: as §1
[11] = system: Salmonella typhimurium; test: Antimicrobial activity against Salmonella enterica serovar Typhimurium CHS38 gyrA+ with GyrA D87G mutation; summary of the method: as §1
[12] = system: Salmonella typhimurium; test: Antimicrobial activity against Salmonella enterica serovar Typhimurium S21-3 gyrA+ with ParC S80I mutation; summary of the method: as §1
[13] = system: Salmonella typhimurium; test: Antimicrobial activity against Salmonella enterica serovar Typhimurium CS3 tolC::Kan with GyrA S83F, D87N, parC S80I mutation; summary of the method: as §1
[14] = system: Salmonella typhimurium; test: Antimicrobial activity against Salmonella enterica serovar Typhimurium S21-3 acrAB::Kan with GyrA S83F, ParC S80I mutation; summary of the method: as §1
[15] = system: Salmonella typhimurium; test: Antimicrobial activity against Salmonella enterica serovar Typhimurium CS9 tolC::Kan with GyrA S83F, D87N, ParC S80I mutation; summary of the method: as §1
[16] = system: Salmonella typhimurium; test: Antimicrobial activity against Salmonella enterica serovar Typhimurium CS9 gyrA+ with GyrA S83F, D87N, ParC S80I mutation; summary of the method: as §1
[17] = system: Salmonella typhimurium; test: Antimicrobial activity against Salmonella enterica serovar Typhimurium S21-2 tolC::Kan with GyrA S83F, ParC S80I mutation; summary of the method: as §1
[18] = system: Salmonella typhimurium; test: Antimicrobial activity against Salmonella enterica serovar Typhimurium CS9 acrAB::Kan with GyrA S83F, D87N, ParC S80I mutation; summary of the method: as §1
[19] = system: Salmonella typhimurium; test: Antimicrobial activity against Salmonella enterica serovar Typhimurium CHS38 with GyrA D87G mutation; summary of the method: as §1
[20] = system: Salmonella typhimurium; test: Antimicrobial activity against Salmonella enterica serovar Typhimurium S21-4 gyrA+ with ParC S80I mutation; summary of the method: as §1
[21] = system: Salmonella typhimurium; test: Antimicrobial activity against Salmonella enterica serovar Typhimurium S21; summary of the method: as §1
[22] = system: Salmonella typhimurium; test: Antimicrobial activity against Salmonella enterica serovar Typhimurium S21-4 tolC::Kan with GyrA S83F, ParC S80I mutation; summary of the method: as §1
[23] = system: Salmonella typhimurium; test: Antimicrobial activity against Salmonella enterica serovar Typhimurium S21-2 acrAB::Kan with GyrA S83F, ParC S80I mutation; summary of the method: as §1
[24] = system: Salmonella typhimurium; test: Antimicrobial activity against Salmonella enterica serovar Typhimurium CHS14 with GyrA D87G mutation; summary of the method: as §1
[25] = system: Salmonella typhimurium; test: Antimicrobial activity against Salmonella enterica serovar Typhimurium CS3 acrAB::Kan with GyrA S83F, D87N, ParC S80I mutation; summary of the method: as §1
[26] = system: Salmonella typhimurium; test: Antimicrobial activity against Salmonella enterica serovar Typhimurium CHS38 acrAB::Kan with GyrA D87G mutation; summary of the method: as §1
[27] = system: Salmonella typhimurium; test: Antimicrobial activity against Salmonella enterica serovar Typhimurium CS1 with GyrA S83F, D87N, ParC S80I mutation; summary of the method: as §1
[28] = system: Salmonella typhimurium; test: Antimicrobial activity against Salmonella enterica serovar Typhimurium GyrA S21-1 acrAB::Kan with GyrA S83F mutation; summary of the method: as §1
[29] = system: Salmonella typhimurium; test: Antimicrobial activity against Salmonella enterica serovar Typhimurium CHS18 acrAB::Kan with GyrA S38F mutation; summary of the method: as §1
[30] = system: Salmonella typhimurium; test: Antimicrobial activity against Salmonella enterica serovar Typhimurium CHS18 tolC::Kan with GyrA S38F mutation; summary of the method: as §1
[31] = system: Salmonella typhimurium; test: Antimicrobial activity against Salmonella enterica serovar Typhimurium CS1 gyrA+ with GyrA S83F, D87N, ParC S80I mutation; summary of the method: as §1
[32] = system: Salmonella typhimurium; test: Antimicrobial activity against Salmonella enterica serovar Typhimurium S21-4 acrAB::Kan with GyrA S83F, ParC S80I mutation; summary of the method: as §1
[33] = system: Salmonella typhimurium; test: Antimicrobial activity against Salmonella enterica serovar Typhimurium S21 acrAB::Kan; summary of the method: as §2
[34] = system: Salmonella typhimurium; test: Antimicrobial activity against Salmonella enterica serovar Typhimurium CS3 with GyrA S83F, D87N, ParC S80I mutation; summary of the method: as §1
[35] = system: Salmonella typhimurium; test: Antimicrobial activity against Salmonella enterica serovar Typhimurium S21-2 with GyrA S83F, ParC S80I mutation; summary of the method: as §1
[36] = system: Salmonella typhimurium; test: Antimicrobial activity against Salmonella enterica serovar Typhimurium CS1 tolC::Kan with GyrA S83F, D87N, ParC S80I mutation; summary of the method: as §1
[37] = system: Salmonella typhimurium; test: Antimicrobial activity against Salmonella enterica serovar Typhimurium CHS38 tolC::Kan with GyrA D87G mutation; summary of the method: as §1
[38] = system: Salmonella typhimurium; test: Antimicrobial activity against Salmonella enterica serovar Typhimurium CS3 gyrA+ with GyrA S83F, D87N, ParC S80I mutation; summary of the method: as §1
[39] = system: Salmonella typhimurium; test: Antimicrobial activity against Salmonella enterica serovar Typhimurium CHS18 gyrA+ with GyrA S38F mutation; summary of the method: as §1
[40] = system: Salmonella typhimurium; test: Antimicrobial activity against Salmonella enterica serovar Typhimurium CHS14 tolC::Kan with GyrA D87G mutant; summary of the method: as §1
[41] = system: Salmonella typhimurium; test: Antimicrobial activity against Salmonella enterica serovar Typhimurium S21-1 gyrA+; summary of the method: as §1
[42] = system: Salmonella typhimurium; test: Antimicrobial activity against Salmonella enterica serovar Typhimurium CHS14 acrAB::Kan with GyrA D87G mutation; summary of the method: as §1
[43] = system: Salmonella typhimurium; test: Antimicrobial activity against Salmonella enterica serovar Typhimurium CS9 with GyrA S83F, D87N, ParC S80I mutation; summary of the method: as §1
[44] = system: Salmonella typhimurium; test: Antimicrobial activity against Salmonella enterica serovar Typhimurium CS1 acrAB::Kan with GyrA S83F, D87N, ParC S80I mutation; summary of the method: as §1

CN1CCN(c2cc3c(cc2F)c(=O)c(C(=O)O)cn3-c2ccc(F)cc2)CC1 [DIFLOXACIN]
MIC [1]: 0.25 µg/mL (≈ 0.626 µM) | MIC [2]: > 16 µg/mL | MIC [3]: 0.5 µg/mL (≈ 1.25 µM) | MIC [4]: 2 µg/mL (≈ 5.01 µM) | MIC [5]: 4 µg/mL (≈ 10 µM) | MIC [6]: < 0.015 µg/mL | MIC [7]: 2 µg/mL (≈ 5.01 µM) | MIC [8]: 0.5 µg/mL (≈ 1.25 µM) | MIC [9]: 0.25 µg/mL (≈ 0.626 µM) | MIC [10]: > 16 µg/mL | MIC [11]: < 0.015 µg/mL | MIC [12]: 4 µg/mL (≈ 10 µM) | MIC [13]: 4 µg/mL (≈ 10 µM) | MIC [14]: 0.5 µg/mL (≈ 1.25 µM) | MIC [15]: 4 µg/mL (≈ 10 µM) | MIC [16]: 0.5 µg/mL (≈ 1.25 µM) | MIC [17]: 0.25 µg/mL (≈ 0.626 µM) | MIC [18]: 16 µg/mL (≈ 40.1 µM) | MIC [19]: 1 µg/mL (≈ 2.5 µM) | MIC [20]: 4 µg/mL (≈ 10 µM) | MIC [21]: 0.25 µg/mL (≈ 0.626 µM) | MIC [22]: 1 µg/mL (≈ 2.5 µM) | MIC [23]: 0.25 µg/mL (≈ 0.626 µM) | MIC [24]: 1 µg/mL (≈ 2.5 µM) | MIC [25]: 16 µg/mL (≈ 40.1 µM) | MIC [26]: 0.06 µg/mL (≈ 0.15 µM) | MIC [27]: > 16 µg/mL | MIC [28]: 0.25 µg/mL (≈ 0.626 µM) | MIC [29]: 1 µg/mL (≈ 2.5 µM) | MIC [30]: 0.06 µg/mL (≈ 0.15 µM) | MIC [31]: 0.5 µg/mL (≈ 1.25 µM) | MIC [32]: 1 µg/mL (≈ 2.5 µM) | MIC [33]: < 0.015 µg/mL | MIC [34]: > 16 µg/mL | MIC [35]: > 16 µg/mL | MIC [36]: 4 µg/mL (≈ 10 µM) | MIC [37]: < 0.015 µg/mL | MIC [38]: 0.5 µg/mL (≈ 1.25 µM) | MIC [39]: 0.25 µg/mL (≈ 0.626 µM) | MIC [40]: 0.03 µg/mL (≈ 0.0751 µM) | MIC [41]: 0.25 µg/mL (≈ 0.626 µM) | MIC [42]: 0.03 µg/mL (≈ 0.0751 µM) | MIC [43]: > 16 µg/mL | MIC [44]: 16 µg/mL (≈ 40.1 µM)

CCn1cc(C(=O)O)c(=O)c2cc(F)c(N3CCNCC3)nc21 [ENOXACIN]
MIC [1]: 0.06 µg/mL (≈ 0.187 µM) | MIC [2]: > 16 µg/mL | MIC [3]: 0.06 µg/mL (≈ 0.187 µM) | MIC [4]: 0.5 µg/mL (≈ 1.56 µM) | MIC [5]: 0.5 µg/mL (≈ 1.56 µM) | MIC [6]: < 0.015 µg/mL | MIC [7]: 1 µg/mL (≈ 3.12 µM) | MIC [8]: 0.12 µg/mL (≈ 0.375 µM) | MIC [9]: 0.06 µg/mL (≈ 0.187 µM) | MIC [10]: > 16 µg/mL | MIC [11]: < 0.015 µg/mL | MIC [12]: 2 µg/mL (≈ 6.24 µM) | MIC [13]: 4 µg/mL (≈ 12.5 µM) | MIC [14]: 0.25 µg/mL (≈ 0.78 µM) | MIC [15]: 4 µg/mL (≈ 12.5 µM) | MIC [16]: 0.06 µg/mL (≈ 0.187 µM) | MIC [17]: 0.12 µg/mL (≈ 0.375 µM) | MIC [18]: 4 µg/mL (≈ 12.5 µM) | MIC [19]: 0.12 µg/mL (≈ 0.375 µM) | MIC [20]: 4 µg/mL (≈ 12.5 µM) | MIC [21]: 0.06 µg/mL (≈ 0.187 µM) | MIC [22]: 0.12 µg/mL (≈ 0.375 µM) | MIC [23]: 0.12 µg/mL (≈ 0.375 µM) | MIC [24]: 1 µg/mL (≈ 3.12 µM) | MIC [25]: 4 µg/mL (≈ 12.5 µM) | MIC [26]: 0.03 µg/mL (≈ 0.0937 µM) | MIC [27]: 16 µg/mL (≈ 49.9 µM) | MIC [28]: 0.06 µg/mL (≈ 0.187 µM) | MIC [29]: 0.25 µg/mL (≈ 0.78 µM) | MIC [30]: 0.03 µg/mL (≈ 0.0937 µM) | MIC [31]: 0.06 µg/mL (≈ 0.187 µM) | MIC [32]: 0.12 µg/mL (≈ 0.375 µM) | MIC [33]: < 0.015 µg/mL | MIC [34]: 16 µg/mL (≈ 49.9 µM) | MIC [35]: 8 µg/mL (≈ 25 µM) | MIC [36]: 4 µg/mL (≈ 12.5 µM) | MIC [37]: < 0.015 µg/mL | MIC [38]: 0.06 µg/mL (≈ 0.187 µM) | MIC [39]: 0.12 µg/mL (≈ 0.375 µM) | MIC [40]: < 0.015 µg/mL | MIC [41]: 0.06 µg/mL (≈ 0.187 µM) | MIC [42]: 0.03 µg/mL (≈ 0.0937 µM) | MIC [43]: 16 µg/mL (≈ 49.9 µM) | MIC [44]: 4 µg/mL (≈ 12.5 µM)
